pIC50: −log10 of the molar value. Values after ≈ are worked out from the molar mass of the structure shown.
Experiments:
Mus musculus = assay: Maximum amount of weight loss in Balb/C mice after 7 days of 60 mg/kg intraperitoneal administration; format: functional
Outline: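 Balb/C mice were given a single ip dose of 60 mg/kg in 100 µL DMSO (stock 10 mg/mL in DMSO), or vehicle alone. Mice were weighed daily until treated animals returned to pretreatment weight. The value is the maximum weight loss measured over 7 days.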

Fatty acid synthase = Fatty acid synthase (Homo sapiens, UniProt P49327); assay: Inhibitory concentration against purified human fatty acid synthase activity in ZR-75-1 breast cancer cells
Outline: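 FAS purified from ZR-75-1 human breast cancer cells (2 µg per well). Overall reaction read at 37 °C as malonyl-CoA-dependent NADPH oxidation at 340 nm, every 10 s for 5 min. Average of duplicate runs; neg means IC50 > 50 µg/mL.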

MCF7 [1] = assay: Inhibitory concentration against MCF-7 breast cancer cells in XTT assay (non radioactive assay); format: functional, cell-based, Homo sapiens
Outline: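 MCF-7 human breast cancer cells, cytotoxicity measured by XTT cell proliferation assay (nonradioactive). The procedure was adapted from the kit instructions. IC50 is the average of duplicate runs.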

MCF7 [2] = assay: Inhibitory concentration against fatty acid synthesis in MCF-7 breast cancer cells; format: functional, cell-based, Homo sapiens
[3] = Homo sapiens, MCF7, read-out: IC50

Chain of Fatty acid synthase (P49327 whole entry): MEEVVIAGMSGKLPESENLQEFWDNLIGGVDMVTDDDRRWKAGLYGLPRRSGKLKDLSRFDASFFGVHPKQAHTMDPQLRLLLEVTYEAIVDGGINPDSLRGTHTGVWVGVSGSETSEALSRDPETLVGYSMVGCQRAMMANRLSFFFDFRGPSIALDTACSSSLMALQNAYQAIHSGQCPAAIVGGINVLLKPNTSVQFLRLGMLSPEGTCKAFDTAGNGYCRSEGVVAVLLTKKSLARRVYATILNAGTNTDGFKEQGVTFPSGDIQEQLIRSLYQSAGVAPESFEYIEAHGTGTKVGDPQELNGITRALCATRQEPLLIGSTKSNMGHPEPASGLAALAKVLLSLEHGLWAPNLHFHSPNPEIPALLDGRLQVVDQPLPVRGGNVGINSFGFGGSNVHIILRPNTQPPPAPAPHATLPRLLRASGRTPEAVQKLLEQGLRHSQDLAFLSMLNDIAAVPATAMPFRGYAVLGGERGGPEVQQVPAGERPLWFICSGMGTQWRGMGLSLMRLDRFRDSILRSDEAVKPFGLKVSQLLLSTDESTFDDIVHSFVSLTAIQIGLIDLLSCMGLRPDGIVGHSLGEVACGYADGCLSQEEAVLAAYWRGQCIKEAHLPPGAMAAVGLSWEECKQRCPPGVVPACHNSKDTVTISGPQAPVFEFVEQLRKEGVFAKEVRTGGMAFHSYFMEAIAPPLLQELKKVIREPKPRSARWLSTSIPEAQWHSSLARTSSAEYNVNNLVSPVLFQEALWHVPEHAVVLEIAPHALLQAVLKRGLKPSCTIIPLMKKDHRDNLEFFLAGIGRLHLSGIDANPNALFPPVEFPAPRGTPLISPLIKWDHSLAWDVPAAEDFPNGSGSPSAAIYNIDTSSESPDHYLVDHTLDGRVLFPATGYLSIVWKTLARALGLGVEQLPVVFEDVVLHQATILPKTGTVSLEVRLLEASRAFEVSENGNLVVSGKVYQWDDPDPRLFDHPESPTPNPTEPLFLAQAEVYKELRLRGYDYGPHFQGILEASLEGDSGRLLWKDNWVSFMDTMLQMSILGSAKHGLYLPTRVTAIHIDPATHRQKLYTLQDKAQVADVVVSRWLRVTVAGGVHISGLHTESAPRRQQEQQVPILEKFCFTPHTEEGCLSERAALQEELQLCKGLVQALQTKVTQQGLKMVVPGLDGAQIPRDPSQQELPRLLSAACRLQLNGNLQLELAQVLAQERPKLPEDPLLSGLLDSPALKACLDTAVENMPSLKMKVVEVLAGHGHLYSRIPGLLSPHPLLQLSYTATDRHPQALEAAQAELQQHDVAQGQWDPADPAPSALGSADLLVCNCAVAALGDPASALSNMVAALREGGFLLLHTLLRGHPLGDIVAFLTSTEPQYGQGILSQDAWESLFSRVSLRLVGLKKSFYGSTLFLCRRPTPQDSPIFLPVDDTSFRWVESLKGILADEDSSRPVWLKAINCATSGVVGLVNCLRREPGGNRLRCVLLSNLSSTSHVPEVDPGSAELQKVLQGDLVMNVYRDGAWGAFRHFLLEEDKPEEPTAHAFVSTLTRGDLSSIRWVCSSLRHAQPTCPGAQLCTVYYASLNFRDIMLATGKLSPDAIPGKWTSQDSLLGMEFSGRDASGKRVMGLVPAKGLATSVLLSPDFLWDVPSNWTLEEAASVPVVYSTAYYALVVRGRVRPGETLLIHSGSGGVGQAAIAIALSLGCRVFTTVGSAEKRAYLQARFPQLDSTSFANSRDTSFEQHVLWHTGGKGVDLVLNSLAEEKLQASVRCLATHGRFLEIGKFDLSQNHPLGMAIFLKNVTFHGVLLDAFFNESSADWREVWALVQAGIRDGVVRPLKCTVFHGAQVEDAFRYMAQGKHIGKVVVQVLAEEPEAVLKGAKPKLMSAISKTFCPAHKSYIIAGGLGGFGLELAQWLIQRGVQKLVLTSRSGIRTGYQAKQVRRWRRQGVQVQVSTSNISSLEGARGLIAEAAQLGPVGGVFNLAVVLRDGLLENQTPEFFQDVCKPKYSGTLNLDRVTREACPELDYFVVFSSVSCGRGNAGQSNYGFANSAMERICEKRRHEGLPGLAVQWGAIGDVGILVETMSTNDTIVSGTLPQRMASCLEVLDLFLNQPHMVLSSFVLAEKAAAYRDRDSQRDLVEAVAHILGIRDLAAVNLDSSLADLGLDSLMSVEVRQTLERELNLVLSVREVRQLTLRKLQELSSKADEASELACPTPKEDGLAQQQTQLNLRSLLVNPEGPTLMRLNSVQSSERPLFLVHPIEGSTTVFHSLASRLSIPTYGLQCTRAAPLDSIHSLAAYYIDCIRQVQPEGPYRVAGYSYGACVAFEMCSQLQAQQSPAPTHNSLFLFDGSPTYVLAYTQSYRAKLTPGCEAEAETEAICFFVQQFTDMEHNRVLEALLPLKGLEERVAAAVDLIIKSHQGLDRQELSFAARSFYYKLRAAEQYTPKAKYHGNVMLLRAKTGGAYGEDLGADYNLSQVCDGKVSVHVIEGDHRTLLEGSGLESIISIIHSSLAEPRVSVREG

CCCCCCCC[C@@]1(C)SC(O)=C(C(C)O)C1=O (stereo in doubt; 30)
Weight loss (Mus musculus; 60 mg/kg): 0.2%
pIC50 (Fatty acid synthase): 4.94
IC50 (MCF7 [1]; mcf7): 21 µg/mL (≈ 73.3 µM)
IC50 (MCF7 [2]; mcf7): 21.7 µg/mL (≈ 75.8 µM)

CC/C=C/C=C/[C@@]1(C)SC(O)=CC1=O
Weight loss (Mus musculus): 3.2%
pIC50 (Fatty acid synthase): < 3.62
IC50 (MCF7 [1]; [3]): > 80 µg/mL
IC50 (MCF7 [2]; [3]): 16.9 µg/mL (≈ 80.4 µM)

C=CCOC(=O)OC1=CC(=O)S[C@]1(C)CCCCCCCC
Weight loss (Mus musculus): 3.4%
pIC50 (Fatty acid synthase): 4.68
IC50 (MCF7 [1]; [3]): 37.3 µg/mL (≈ 114 µM)
IC50 (MCF7 [2]; [3]): 14.2 µg/mL (≈ 43.5 µM)

CCCCCCCC[C@@]1(C)SC(=O)C=C1OC
pIC50 (Fatty acid synthase): < 3.71
IC50 (MCF7 [1]; [3]): 16.4 µg/mL (≈ 64 µM)
IC50 (MCF7 [2]; [3]): > 50 µg/mL

CCCCCCCC[C@@]1(C)SC(=O)C=C1OCC(=O)O
pIC50 (Fatty acid synthase): < 3.78
IC50 (MCF7 [2]; [3]): 13.8 µg/mL (≈ 45.9 µM)

CCCCCC[C@@]1(C)SC(=O)C=C1OC
pIC50 (Fatty acid synthase): < 3.66
IC50 (MCF7 [1]; [3]): 9.4 µg/mL (≈ 41.2 µM)
IC50 (MCF7 [2]; [3]): 14 µg/mL (≈ 61.3 µM)

CCCCCCCC[C@@]1(C)SC(O)=C(C(=O)C(F)(F)F)C1=O
pIC50 (Fatty acid synthase): 3.92
IC50 (MCF7 [1]; [3]): 18.4 µg/mL (≈ 54.4 µM)
IC50 (MCF7 [2]; [3]): 14.7 µg/mL (≈ 43.4 µM)

C[C@]1(Cc2ccccc2)SC(O)=CC1=O
Weight loss (Mus musculus): 1.6%
pIC50 (Fatty acid synthase): < 3.64
IC50 (MCF7 [1]; [3]): > 80 µg/mL
IC50 (MCF7 [2]; [3]): > 50 µg/mL

CCCCCC[C@@]1(C)SC(=O)C=C1OCC(=O)NCCCBr
pIC50 (Fatty acid synthase): < 3.89
IC50 (MCF7 [1]; [3]): 21 µg/mL (≈ 53.5 µM)
IC50 (MCF7 [2]; [3]): 6.7 µg/mL (≈ 17.1 µM)

C=C/C(C)=C/[C@@]1(C)SC(=O)C(C)=C1O (stereo in doubt; form 2) [THIOLACTOMYCIN]
Weight loss (Mus musculus): 2.6%
pIC50 (Fatty acid synthase): 3.85
IC50 (MCF7 [2]; mcf7): 41.8 µg/mL (≈ 199 µM)

C=CCC1=C(O)S[C@](C)(CCCCCCCC)C1=O
pIC50 (Fatty acid synthase): 5.00
IC50 (MCF7 [1]; [3]): 44.4 µg/mL (≈ 157 µM)
IC50 (MCF7 [2]; [3]): 34.8 µg/mL (≈ 123 µM)

CCCC/C=C/C=C/[C@@]1(C)SC(O)=CC1=O
Weight loss (Mus musculus): 11%
pIC50 (Fatty acid synthase): 4.44
IC50 (MCF7 [1]; [3]): 60 µg/mL (≈ 252 µM)
IC50 (MCF7 [2]; [3]): 22.6 µg/mL (≈ 94.8 µM)

C=CCC1(C)C(=O)S[C@](C)(CCCCCCCC)C1=O (some centres undefined)
pIC50 (Fatty acid synthase): < 3.77
IC50 (MCF7 [1]; [3]): 40.5 µg/mL (≈ 137 µM)
IC50 (MCF7 [2]; [3]): > 50 µg/mL

CCCCCC[C@@]1(C)SC(=O)C=C1OCC(=O)OCC
pIC50 (Fatty acid synthase): < 3.78
IC50 (MCF7 [1]; [3]): 39.6 µg/mL (≈ 132 µM)
IC50 (MCF7 [2]; [3]): 14.2 µg/mL (≈ 47.3 µM)

C=C/C(C)=C/[C@@]1(C)SC(=O)C=C1O
Weight loss (Mus musculus): 7.8%
pIC50 (Fatty acid synthase): 4.37
IC50 (MCF7 [1]; [3]): > 80 µg/mL

CCCCCCCC[C@@]1(C)SC(O)=C(C(C)=O)C1=O
Weight loss (Mus musculus): 8.2%
pIC50 (Fatty acid synthase): < 3.75
IC50 (MCF7 [1]; [3]): 12.5 µg/mL (≈ 43.9 µM)
IC50 (MCF7 [2]; [3]): 12 µg/mL (≈ 42.2 µM)

C#CCOC1=CC(=O)S[C@]1(C)CCCCCC
pIC50 (Fatty acid synthase): < 3.70
IC50 (MCF7 [1]; [3]): 8.9 µg/mL (≈ 35.3 µM)
IC50 (MCF7 [2]; [3]): 21.9 µg/mL (≈ 86.8 µM)

CCCCCCCC[C@@]1(C)SC(=O)C=C1OC(=O)OC
Weight loss (Mus musculus): 6.1%
pIC50 (Fatty acid synthase): 5.16
IC50 (MCF7 [1]; [3]): 21.6 µg/mL (≈ 71.9 µM)
IC50 (MCF7 [2]; [3]): 10.7 µg/mL (≈ 35.6 µM)

C=CCOC1=CC(=O)S[C@]1(C)CCCCCCCC
pIC50 (Fatty acid synthase): < 3.75
IC50 (MCF7 [1]; [3]): 14.5 µg/mL (≈ 51.3 µM)
IC50 (MCF7 [2]; [3]): > 50 µg/mL

CCCCCCCC[C@@]1(C)SC(O)=C(C(C)O)C1=O (stereo in doubt; 29)
Weight loss (Mus musculus; 60 mg/kg): 3.5%
pIC50 (Fatty acid synthase): 4.70
IC50 (MCF7 [1]; [3]): 23.9 µg/mL (≈ 83.4 µM)
IC50 (MCF7 [2]; [3]): 17.6 µg/mL (≈ 61.4 µM)

CCCCCCCC[C@@]1(C)SC(=O)C=C1OC(=O)OCC
Weight loss (Mus musculus): 7.1%
pIC50 (Fatty acid synthase): 4.83
IC50 (MCF7 [1]; [3]): 15.1 µg/mL (≈ 48 µM)
IC50 (MCF7 [2]; [3]): 14.5 µg/mL (≈ 46.1 µM)

CCCCCCCC[C@@]1(C)SC(O)=C(C(=O)OC)C1=O
pIC50 (Fatty acid synthase): < 3.78
IC50 (MCF7 [1]; [3]): 47.2 µg/mL (≈ 157 µM)
IC50 (MCF7 [2]; [3]): 18.7 µg/mL (≈ 62.2 µM)

CCCCCCCC[C@@]1(C)SC(O)=C(C)C1=O
Weight loss (Mus musculus): 0%
pIC50 (Fatty acid synthase): 3.72
IC50 (MCF7 [1]; [3]): 48 µg/mL (≈ 187 µM)
IC50 (MCF7 [2]; [3]): 16.5 µg/mL (≈ 64.3 µM)

CCCCCCCC[C@@]1(C)SC(=O)C=C1OC(=O)CC
pIC50 (Fatty acid synthase): < 3.78
IC50 (MCF7 [1]; [3]): 26.8 µg/mL (≈ 89.8 µM)
IC50 (MCF7 [2]; [3]): 22.6 µg/mL (≈ 75.7 µM)

C=CCOC1=C(C)C(=O)S[C@]1(C)CCCCCCCC
pIC50 (Fatty acid synthase): < 3.77
IC50 (MCF7 [1]; [3]): 34.7 µg/mL (≈ 117 µM)
IC50 (MCF7 [2]; [3]): > 50 µg/mL

C/C=C/C(C)=C/[C@@]1(C)SC(O)=CC1=O
Weight loss (Mus musculus): 4.1%
pIC50 (Fatty acid synthase): < 3.62
IC50 (MCF7 [1]; [3]): > 80 µg/mL
IC50 (MCF7 [2]; [3]): 17.3 µg/mL (≈ 82.3 µM)

COC1=CC(=O)S[C@]1(C)Cc1ccccc1
pIC50 (Fatty acid synthase): < 3.67
IC50 (MCF7 [2]; [3]): > 50 µg/mL

C=CCOC1=CC(=O)S[C@]1(C)CCCCCC
pIC50 (Fatty acid synthase): < 3.71
IC50 (MCF7 [1]; [3]): 9 µg/mL (≈ 35.4 µM)
IC50 (MCF7 [2]; [3]): > 50 µg/mL

CCCCCCCC[C@@]1(C)SC(=O)C=C1OCCCCCl
pIC50 (Fatty acid synthase): < 3.82
IC50 (MCF7 [1]; [3]): 35.3 µg/mL (≈ 106 µM)
IC50 (MCF7 [2]; [3]): > 50 µg/mL

CCCCCC[C@@]1(C)SC(=O)C=C1OCC(=O)NCC(=O)O
Weight loss (Mus musculus): 3.5%
pIC50 (Fatty acid synthase): < 3.82
IC50 (MCF7 [2]; [3]): 6.6 µg/mL (≈ 20 µM)

CCCCCCCC[C@@]1(C)SC(O)=CC1=O
Weight loss (Mus musculus): 2%
pIC50 (Fatty acid synthase): 4.78
IC50 (MCF7 [1]; [3]): 17.6 µg/mL (≈ 72.6 µM)
IC50 (MCF7 [2]; [3]): 12.6 µg/mL (≈ 52 µM)

C=CCNC(=O)COC1=CC(=O)S[C@]1(C)CCCCCCCC
Weight loss (Mus musculus): 2.4%
pIC50 (Fatty acid synthase): < 3.83
IC50 (MCF7 [1]; [3]): 12.1 µg/mL (≈ 35.6 µM)
IC50 (MCF7 [2]; [3]): > 50 µg/mL

C=CCC1(CC=C)C(=O)S[C@](C)(CCCCCCCC)C1=O
pIC50 (Fatty acid synthase): < 3.81
IC50 (MCF7 [1]; [3]): 40.5 µg/mL (≈ 126 µM)
IC50 (MCF7 [2]; [3]): > 50 µg/mL

CCCCCC[C@@]1(C)SC(=O)C=C1OCCCCCl
pIC50 (Fatty acid synthase): < 3.79
IC50 (MCF7 [1]; [3]): 20.8 µg/mL (≈ 68.2 µM)
IC50 (MCF7 [2]; [3]): 8.6 µg/mL (≈ 28.2 µM)

CCCCCCCC[C@@]1(C)SC(=O)C(C)=C1OC
pIC50 (Fatty acid synthase): < 3.73
IC50 (MCF7 [1]; [3]): 17.3 µg/mL (≈ 64 µM)
IC50 (MCF7 [2]; [3]): > 50 µg/mL

C=C/C(C)=C/[C@@]1(C)SC(=O)C(C)=C1O (stereo in doubt; form 1) [THIOLACTOMYCIN]
pIC50 (Fatty acid synthase): 4.00
IC50 (MCF7 [1]; [3]): > 80 µg/mL
IC50 (MCF7 [2]; [3]): 38.4 µg/mL (≈ 183 µM)

CCCCCCCC[C@@]1(C)SC(=O)C=C1OCC(=O)OCC
Weight loss (Mus musculus): 2.7%
pIC50 (Fatty acid synthase): < 3.82
IC50 (MCF7 [1]; [3]): 35.3 µg/mL (≈ 107 µM)
IC50 (MCF7 [2]; [3]): 10.8 µg/mL (≈ 32.9 µM)

CCCCCC[C@@]1(C)SC(=O)C=C1OCC(=O)NCC(=O)OC
pIC50 (Fatty acid synthase): < 3.84
IC50 (MCF7 [1]; [3]): 40.5 µg/mL (≈ 118 µM)
IC50 (MCF7 [2]; [3]): 9.8 µg/mL (≈ 28.5 µM)

CCCCCC[C@@]1(C)SC(O)=CC1=O
pIC50 (Fatty acid synthase): < 3.63
IC50 (MCF7 [1]; [3]): > 80 µg/mL
IC50 (MCF7 [2]; [3]): 16.5 µg/mL (≈ 77 µM)

From ChEMBL document CHEMBL1142684, “Application of a flexible synthesis of (5R)-thiolactomycin to develop new inhibitors of type I fatty acid synthase” (J Med Chem, 2005)
